# Measured values gathered from unrelated publications.
# Protocols differ between the studies behind these lines.
# BRAF: Serine/threonine-protein kinase B-raf (BRAF, Homo sapiens, UniProt P15056)
# BRAF V600E: Serine/threonine-protein kinase B-raf (BRAF, Homo sapiens, UniProt P15056, V600E)
SMILES,target,assay,conditions,endpoint,result
C1=C/COCc2cc(ccc2OCCN2CCCC2)Nc2nccc(n2)-c2cccc(c2)COC/1,BRAF,binding,0.1 µM,remaining binding,94%
C=CC(=O)N1CCC([C@@H]2CCNc3c(C(N)=O)c(-c4ccc(Oc5ccccc5)cc4)nn32)CC1,BRAF,"enzyme activity, inhibitor",1 µM,inhibition,0%
C[C@H]1CC[C@H](n2c3cnccc3c3cnc(Nc4ccc5c(n4)CCN(C(=O)CO)C5)nc32)CC1,BRAF V600E,cell-free assay,1 µM,remaining signal,82%
C=CC(=O)N1CCC[C@@H](n2nc(-c3ccc(Oc4ccccc4)cc3)c3c(N)ncnc32)C1,BRAF V600E,"enzyme activity, inhibitor",1 µM,inhibition,61%
Cc1ccc(NC(=O)c2ccnc(C(F)(F)F)c2)cc1-c1cc(OCCO)nc(N2CCOCC2)c1,BRAF,"binding, competition with immobilised ligand",1 µM,remaining binding,0.4%
CC#CC(=O)N1CCC[C@H]1c1nc(-c2ccc(C(=O)Nc3ccccn3)cc2)c2c(N)nccn12,BRAF,"enzyme activity, inhibitor",1 µM,inhibition,43%
N#Cc1ccc(NC(=O)Nc2ccccc2)cc1,BRAF,"cell-free assay, competition with immobilised ligand",25 µM,remaining binding,100%
CN1CCN(C(=O)c2ccc(NC(=O)Nc3ccc(N(C)c4ccnc(Nc5ccc(CS(C)(=O)=O)cc5)n4)cc3)cc2)CC1,BRAF V600E,binding,1 µM,remaining binding,85%
CCCCC(=O)Nc1ccc(-c2ccc3ncn(CCC)c(=O)c3c2)cn1,BRAF V600E,"binding, competition with immobilised ligand",0.5 µM,remaining binding,95%
Cc1cc2c(C(N)=O)c(N)n(-c3c(C)ccc(O)c3C)c2nc1C,BRAF,"enzyme activity, inhibitor, ADP detection",3.333 µM,inhibition,101%
CO[C@@H]1[C@H](N(C)C(=O)c2ccccc2)C[C@H]2O[C@]1(C)n1c3ccccc3c3c4c(c5c6ccccc6n2c5c31)C(=O)NC4,BRAF V600E,"enzyme activity, inhibitor",1 µM,inhibition,0%
COc1ccc2oc(-c3ccc4nc(N)oc4c3)c/c(=N\c3ccccc3NC(=O)CCN)c2c1,BRAF,binding,1 µM,remaining binding,98%
COc1ccc2[nH]c3c4[nH]c5ccc(OC)cc5c4c4c(c3c2c1)C(=O)NC4=O,BRAF,"binding, competition with immobilised ligand",1 µM,remaining binding,86%
Cc1cc(O)c(-c2ccc([C@@H](C)CN(C)C)cc2)c2c1[nH]c(=O)c1sccc12,BRAF V600E,"cell-free assay, inhibitor","0.1 µM, lysate",inhibition,-5.15%
